Source: PubChem
DDE Tn7 FP inh – inhibitors of Tn7 peptide binding to fibrin DD(E), primary screen, biochemical, fluorescence polarization, human fibrin, Tn7 probe | Fibrinogen beta chain (Homo sapiens), P02675 | FP displacement of FITC-Tn7 peptide from fibrin DD(E); 0% = median of compound wells per plate | inhibition, % at 8.3 µM | actives 0.13% (n = 370,000);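 active means inhibition above the mean of compounds falling within the control limits plus 3 SD of them, cut at about 14% in these data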;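 further: 0% = plate median of compound wells and 100% = 10 µM Aha-Tn7 peptide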
Target sequence (P02675 whole entry, looked up): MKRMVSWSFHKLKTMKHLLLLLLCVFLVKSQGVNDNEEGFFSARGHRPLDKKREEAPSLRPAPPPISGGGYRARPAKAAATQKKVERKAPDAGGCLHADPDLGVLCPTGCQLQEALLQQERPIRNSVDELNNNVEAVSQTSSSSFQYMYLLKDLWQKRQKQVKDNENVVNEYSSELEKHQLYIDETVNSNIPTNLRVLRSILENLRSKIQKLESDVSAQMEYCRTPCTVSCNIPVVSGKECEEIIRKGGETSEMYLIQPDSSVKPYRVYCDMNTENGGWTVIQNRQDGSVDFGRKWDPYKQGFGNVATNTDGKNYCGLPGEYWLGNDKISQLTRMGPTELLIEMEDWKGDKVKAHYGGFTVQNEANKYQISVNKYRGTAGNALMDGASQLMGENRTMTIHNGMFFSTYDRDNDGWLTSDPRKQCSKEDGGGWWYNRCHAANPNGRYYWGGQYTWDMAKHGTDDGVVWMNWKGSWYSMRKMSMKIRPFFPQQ
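Measure: % inhibition scaled between sample-field median and high-control FP; Test system: human fibrin DD(E); Quantity: 2 µM final DD(E) protein; Doses: one dose, 8.3 µM nominal; Schedule: compound with protein 10 min, then 3 h after probe, room temperature; Detection: fluorescence polarization; Medium: Tris buffer with calcium and detergent, pH 7.8.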
DDE Tn6 FP inh – inhibitors of Tn6 peptide binding to fibrin DD(E), primary screen, biochemical, fluorescence polarization, human fibrin, Tn6 probe. Fibrinogen beta chain (Homo sapiens), P02675. Fibrin DD(E) TRITC-Tn6 fluorescence polarization displacement. inhibition, % at 8.3 µM. actives 0.21% (n = 370,000);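 active means inhibition above a per-campaign cutoff: mean of compounds within control limits plus 3 SD, cut at about 15% in these data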;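 further: 0% = median of all compound wells on the plate and 100% = blocking peptide control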
SIAE inh – human SIAE inhibitors, primary screen, biochemical, fluorescence polarization, FP-Rh probe, 1536-well HTS | AID 1053197, 2014 | SIAE FP-Rh probe binding | inhibition, % at 9.66 µM | actives 0.69% (n = 370,000) | Sialate O-acetylesterase (Homo sapiens), Q9HAT2;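 active means inhibition above a cutoff: mean of compounds within the control limits plus 3 SD of those, cut at about 17% in these data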;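 further: 0% = plate median of compound wells and 100% = probe without SIAE protein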
HTRA1 inh – HTRA1 serine protease inhibitors, primary screen, biochemical, fluorescence polarization, HTS. recombinant HTRA1, FP-rhodamine activity-based probe. inhibition, % at 5.96 µM. actives 0.5% (n = 340,000); in the data active means inhibition above about 36%;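 further: 0% = enzyme with DMSO and 100% = wells lacking enzyme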
TCR-CD3 inh – inhibitors of human TCR-CD3 interaction, primary screen, biochemical, fluorescence, TAMRA-labeled TCR probe; actives 0.37% (n = 360,000); AID 651800, 2012; T-cell receptor (TCR); inhibition, % at 9.4 µM; in the data active means inhibition above about 19%;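 further: recombinant mutant TCR 2C K166C tagged with TAMRA read by polarization; 0% = receptor in buffer alone and 100% = receptor with positive control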
ABHD4 inh – ABHD4 inhibitors, primary screen, biochemical, fluorescence polarization, mouse | inhibition, % at 8.92 µM | actives 0.54% (n = 370,000) | (Lyso)-N-acylphosphatidylethanolamine lipase (Mus musculus), Q8VD66 | purified mABHD4, FP-Rh probe fluorescence polarization;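 active means inhibition exceeding the mean over every tested compound plus 3 SD, cut at about 30% in these data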;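 further: 0% = plate median of compound wells and 100% = S159A mutant with DMSO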
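Test system: mABHD4 protein | Buffer or medium: HEPES pH 7.0 buffer, 150 mM NaCl, 0.01% Pluronic F-127 | Probe or stimulus: FP-Rh fluorescent activity-based probe, added after compound pre-incubation | Timing: Pre-incubation 45 min, probe exposure 60 min, at 25 °C | Technique: Fluorescence polarization, excitation 525 nm, emission 598 nm, BODIPY TMR filters | Repeats: Single well per compound (singlicate)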
mABHD4 conf – ABHD4 inhibitors, retest, confirmation, biochemical, fluorescence polarization, mouse; shares compounds with ABHD4 inh; purified mABHD4, FP-Rh probe fluorescence polarization; inhibition, % at 8.92 µM; actives 55% (n = 1,800);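 active means mean inhibition across replicates above the hit cutoff set in the primary screen, cut at about 30% in these data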;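 further: 0% = wild-type ABHD4 with DMSO and 100% = catalytically dead S159A mutant with DMSO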
Numbers without * were called inactive; · = no result given; ! = not active in a repeat. Hits are enriched below; roughly 1.8% of the tested compounds scored in any of these assays.

SMILES	DDE Tn7 FP inh	DDE Tn6 FP inh	SIAE inh	HTRA1 inh	TCR-CD3 inh	ABHD4 inh	mABHD4 conf
O=c1oc2ccccc2nc1/C=C(O)/C=C\c1ccccc1	-5	0	4	9	3	33*	9
CCN1Cc2nnn(Cc3ccccc3)c2-c2cc(N3CCCC3)ccc2S1(=O)=O	-5	1	3	·	·	23	·
CCC[C@H]1[C@@H](NC(=O)c2ccc(Cl)cc2)CC[C@@]23CCCN2C(=O)CCC[C@@H]13	0	-1	1	·	·	0	·
CN(C)c1ccc(N=Nc2ccc(S(N)(=O)=O)cc2)cc1	-4	6	-5	0	-3	-11	·
COc1cc(/C=N/NC(=O)[C@H](Cc2c[nH]c3ccccc23)NC(=O)OCC(C)C)cc([N+](=O)[O-])c1O	-4	-3	33*	16	6	41*	49*
C=CCn1c(SCC(=O)C(C)(C)C)nnc1-c1ccc(Cl)cc1	-3	-5	0	·	·	2	·
COc1ccc2c(/C=N/Nc3ccc(C(=O)O)cc3)c[nH]c2c1	4	-12	-5	3	5	50*	36*
Cc1cccc2cc(/C=N/Nc3ccc(C(=O)O)cc3)c(Cl)nc12	1	-1	-3	-1	12	38*	44*
O=C(O)/C=C/c1cccc(NC(=O)Nc2ccc([N+](=O)[O-])cc2)c1	-4	-17	0	-9	0	30*	22
CCCCNc1c(-c2ccc(OC)c(SC(C)CC)c2)nc2ccc(C)cn12 (stereo not drawn)	2	-6	12	-12	-5	34*!	38*
Cc1ccc(NS(=O)(=O)c2ccc3c(c2)NC(=O)CCS3)c(Cl)c1	-2	-2	1	-6	1	12	·
CCNc1sc(C(=O)c2cccs2)c(N)c1-c1nc2ccccc2s1	-5	-4	8	28	2	33*	19
O=C(O)c1cc(N/N=C/C=C/c2ccccc2[N+](=O)[O-])ccc1Cl	-9	-10	4	10	1	30*	36*
O=S(=O)(c1ccccc1F)n1c(CN2CCOCC2)nc2ccccc21	13	-7	4	·	·	0	·
Cc1cc(Br)cn2c(Cc3ccsc3)c(-c3ccccc3)nc12	3	9	14	·	10	23	·
O=C(NN=Cc1ccc(O)cc1O)c1ccccc1NS(=O)(=O)c1cccs1	9	6	9	20	18	33*	36*
O=C(N1CCC(Cc2ccccc2)CC1)n1ncc(C(O)(c2ccccc2)c2ccccc2)n1	-2	2	-3	·	·	77*	69*
c1ccc(-c2csc(Nc3ccc4c(c3)OCO4)n2)cc1	-4	2	10	·	1	31*	27
COC(=O)C1=C(C)N(C)C(=NCc2ccc(C(F)(F)F)cc2)NC1c1cccc(Cl)c1 (stereo not drawn)	-10	-2	5	·	5	15	·
Cc1cccc(Nc2nc(NCc3ccco3)c3ccccc3n2)c1	2	-18	23*	-25	6	39*	46*
CC1(C)CC(=O)C2=C(C1)OC(N)=C(C#N)C2c1cc2c(cc1[N+](=O)[O-])OCO2 (stereo not drawn)	7	1	5	8	4	34*	2
Cc1ccc(CN2C(=O)N/C(=C\c3ccc(-c4ccc(C(=O)O)cc4C)o3)C2=O)cc1	-8	6	0	5	6	43*	40*
COc1ccc(Cl)cc1NS(=O)(=O)c1ccc2c(c1)NC(=O)CCS2	-2	0	-2	5	-2	32*	26
COc1ccc(CNCc2cc3c(cc2[N+](=O)[O-])OCO3)cc1	0	-6	11	11	10	33*	6
c1nc(NCC2CCCCO2)c2cc(-c3ccc4c(c3)OCO4)ccc2n1 (stereo not drawn)	-1	-14	-7	·	·	-3	·
SMILES	DDE Tn7 FP inh	DDE Tn6 FP inh	SIAE inh	HTRA1 inh	TCR-CD3 inh	ABHD4 inh	mABHD4 conf
Cc1n[nH]c(=S)n(NC(=O)/C=C/C(=O)Nn2c(=S)[nH]nc(C)c2=O)c1=O	1	2	-5	17	18	38*	9
COc1ccc(OC)c2c1C(=O)C(Cl)=C(Cl)C2=O	0	-3	10	0	-4	24	·
[O-]C(=C(C(=S)Nc1cccc2ccccc12)[n+]1cccc(CO)c1)c1ccc(Cl)s1	-3	0	5	9	0	30*	63*
O=C(Nc1ccc(N2C(=O)CC(c3ccccc3)C2=O)c(Cl)c1)c1ccccn1 (stereo not drawn)	-3	1	3	·	·	4	·
COC(=O)c1ccc(CC(=O)c2ccc(O)cc2O)o1	·	·	·	1	·	·	·
CCOc1ccc(S(=O)(=O)n2cc(-c3ccc(F)cc3)c(N)n2)cc1	-3	4	2	-11	9	-10	·
Cc1cccc2c(N=Nc3ccc(S(=O)(=O)Nc4ccc(Cl)cc4)cc3[N+](=O)[O-])c(O)[nH]c12	-2	-1	7	20	4	40*	38*
COc1ccc(C(=O)Nc2cc3c(cc2C(=O)O)OCCCO3)c(OC)c1	-4	-1	-30	-16	5	35*	55*
O=C1COc2ccccc2C(c2nnnn2Cc2ccccc2)N1Cc1cccs1 (stereo not drawn)	-4	-1	8	·	·	3	·
N#Cc1c(Cl)nsc1NN	2	-6	11	12	-1	73*	28
N#CC1=C(N)Oc2cc(N)ccc2C1c1ccccc1Cl (stereo not drawn)	0	-11	1	3	0	30*	-4
CC(=O)Nc1cc(NC(C)=O)cc(C(=O)OCC(=O)c2ccc3c(c2)NC(=O)CO3)c1	-7	-6	-4	-3	-2	46*	7
COc1ccc(N=C2NC(=O)/C(=C/c3ccco3)S2)cc1	-4	-8	14	14	5	33*	-10
CC[C@H](C(=O)Nc1ccccc1N1CCCC1)c1ccccc1	1	-6	-1	·	·	-9	·
